Test results as given in ChEMBL document CHEMBL4152279, “Synthesis, cytotoxic evaluation and target identification of thieno[2,3-d]pyrimidine derivatives with a dithiocarbamate side chain at C2 position” (Eur J Med Chem, 2018).
Active and inactive are the calls of the source. The rule behind the calls is not given here.

Columns and labels:
[1] = molecular target: T1, Nucleolar RNA helicase 2 (Homo sapiens) (UniProt Q9NR30); assay: Binding affinity to nucleolar RNA helicase 2 in human A549 cells at 0.15 mM after 4 hrs by HPLC-MS based pull down assay relative to control; assay type: cell-based
T1 sequence (whole entry): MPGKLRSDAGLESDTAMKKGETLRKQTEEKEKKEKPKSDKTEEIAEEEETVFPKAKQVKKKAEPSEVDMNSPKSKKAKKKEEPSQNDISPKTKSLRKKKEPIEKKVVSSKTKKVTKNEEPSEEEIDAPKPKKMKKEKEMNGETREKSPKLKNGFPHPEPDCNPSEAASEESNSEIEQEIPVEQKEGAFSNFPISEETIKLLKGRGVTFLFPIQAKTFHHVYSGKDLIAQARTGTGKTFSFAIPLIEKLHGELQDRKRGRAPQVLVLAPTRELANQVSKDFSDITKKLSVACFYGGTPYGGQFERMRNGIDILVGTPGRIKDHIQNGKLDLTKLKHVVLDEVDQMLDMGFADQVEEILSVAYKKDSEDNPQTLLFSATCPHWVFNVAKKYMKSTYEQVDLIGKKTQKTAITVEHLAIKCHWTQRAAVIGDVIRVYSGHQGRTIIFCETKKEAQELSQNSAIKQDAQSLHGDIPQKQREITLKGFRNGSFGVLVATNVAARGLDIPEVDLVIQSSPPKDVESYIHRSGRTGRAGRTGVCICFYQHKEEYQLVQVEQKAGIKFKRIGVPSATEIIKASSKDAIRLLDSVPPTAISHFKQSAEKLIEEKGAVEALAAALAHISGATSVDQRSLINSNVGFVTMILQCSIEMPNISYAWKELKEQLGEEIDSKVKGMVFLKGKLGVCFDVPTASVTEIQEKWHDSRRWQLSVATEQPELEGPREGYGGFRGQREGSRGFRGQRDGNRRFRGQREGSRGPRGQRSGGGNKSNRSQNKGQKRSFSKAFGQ
Outline: (§1)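 A549 lysate in NETN buffer (pH 8.0, 0.5% NP-40) incubated with biotinylated probe (0.15 mM final) 4 h at 4 °C, with biotin or control probe as comparators. Streptavidin Dynabeads 1 h at 4 °C, six NETN washes, proteins eluted by boiling in SDS buffer. After trypsin digestion, identification by LC-MS/MS on Q Exactive HF.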

Sus scrofa [2] = species: Sus scrofa; assay: Inhibition of nocodazole binding to porcine tubulin preincubated with tubulin followed by nocodazole treatment measured after 2 hrs by immunoblot analysis
Sus scrofa [3] = species: Sus scrofa; assay: Inhibition of colchicine binding to porcine tubulin treated 2 hrs post colchicine treatment by pull down assay
Outline: (§2)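 Porcine neuronal tubulin was preincubated with excess taxol, colchicine, vinblastine or nocodazole for 2 h at 4 °C. Biotinylated probe was then added in NETN buffer, followed by streptavidin Dynabead pull-down for 1 h at 4 °C and six washes. Bound α-tubulin was detected by SDS–PAGE and immunoblot. Three independent experiments.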

Sus scrofa [4] = species: Sus scrofa; assay: Inhibition of colchicine binding to porcine tubulin preincubated with tubulin followed by colchicine treatment measured after 2 hrs by immunoblot analysis
Sus scrofa [5] = species: Sus scrofa; assay: Inhibition of nocodazole binding to porcine tubulin treated 2 hrs post colchicine treatment by pull down assay; outline: as §2
[6] = molecular target: Serine/arginine-rich splicing factor 1 (Homo sapiens) (UniProt Q07955); assay: Binding affinity to serine/arginine-rich-splicing factor 1 in human A549 cells at 0.15 mM after 4 hrs by HPLC-MS based pull down assay relative to control; assay type: cell-based; outline: as §1
Sequence of Serine/arginine-rich splicing factor 1 (Homo sapiens) (Q07955 whole entry, canonical isoform): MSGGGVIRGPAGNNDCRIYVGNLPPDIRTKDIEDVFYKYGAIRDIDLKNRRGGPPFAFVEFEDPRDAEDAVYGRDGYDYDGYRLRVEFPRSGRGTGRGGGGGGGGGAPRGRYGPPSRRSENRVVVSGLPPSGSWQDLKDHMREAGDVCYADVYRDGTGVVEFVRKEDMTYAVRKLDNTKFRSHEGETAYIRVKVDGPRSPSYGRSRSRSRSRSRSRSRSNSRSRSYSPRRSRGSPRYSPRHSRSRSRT

[7] = molecular target: Ubiquitin carboxyl-terminal hydrolase 10 (Homo sapiens) (UniProt Q14694); assay: Binding affinity to ubiquitin carboxyl-terminal hydrolase 10 isoform-2 in human A549 cells at 0.15 mM after 4 hrs by HPLC-MS based pull down assay relative to control; assay type: cell-based; outline: as §1
Sequence of Ubiquitin carboxyl-terminal hydrolase 10 (Homo sapiens) (Q14694 whole entry, canonical isoform): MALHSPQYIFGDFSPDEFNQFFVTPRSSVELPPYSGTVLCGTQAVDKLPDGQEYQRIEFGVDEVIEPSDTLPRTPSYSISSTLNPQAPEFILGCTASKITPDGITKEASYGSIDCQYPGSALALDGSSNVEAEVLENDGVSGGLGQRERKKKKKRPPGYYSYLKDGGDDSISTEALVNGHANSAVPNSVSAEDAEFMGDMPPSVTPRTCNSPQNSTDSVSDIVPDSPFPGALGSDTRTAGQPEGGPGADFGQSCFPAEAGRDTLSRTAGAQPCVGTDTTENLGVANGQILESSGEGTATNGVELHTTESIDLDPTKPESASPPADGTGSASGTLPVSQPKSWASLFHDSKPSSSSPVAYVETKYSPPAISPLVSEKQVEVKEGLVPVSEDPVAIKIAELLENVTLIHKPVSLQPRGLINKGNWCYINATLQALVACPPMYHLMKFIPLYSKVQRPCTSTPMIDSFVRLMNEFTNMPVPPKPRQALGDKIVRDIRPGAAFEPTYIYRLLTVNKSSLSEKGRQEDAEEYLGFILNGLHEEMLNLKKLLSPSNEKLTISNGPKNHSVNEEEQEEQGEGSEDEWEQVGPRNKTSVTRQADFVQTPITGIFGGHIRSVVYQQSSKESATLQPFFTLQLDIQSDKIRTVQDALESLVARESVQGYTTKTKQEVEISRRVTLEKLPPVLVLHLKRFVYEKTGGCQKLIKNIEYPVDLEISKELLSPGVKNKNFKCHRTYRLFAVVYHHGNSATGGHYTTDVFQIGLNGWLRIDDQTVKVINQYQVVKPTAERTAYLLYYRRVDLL

Activity [1]: 35.1%
inhibition (Sus scrofa [2]): Active
inhibition (Sus scrofa [3]): Active
inhibition (Sus scrofa [4]): Active
inhibition (Sus scrofa [5]): Active
Activity [6]: 52.2%
Activity [7]: 42.8%
Compound: Cc1cc2c(=O)[nH]c(CSC(=S)N(CCCNC(=O)CCCC[C@@H]3SC[C@@H]4NC(=O)N[C@@H]43)Cc3ccc(C#N)cc3)nc2s1
